# Assay results: ChEMBL document CHEMBL4152378, “Discovery of a Branched Peptide That Recognizes the Rev Response Element (RRE) RNA and Blocks HIV-1 Replication” (J Med Chem, 2018)
# The source made the active and inactive calls. The rule behind the calls is not given here.
# What was measured:
# [1] = Binding affinity to HIV1 RRE RNA in HEK293T cells transfected with HIV1 CMV driven GagPol-RRE plasmid assessed as reduction in Rev-RRE dependent nuclear export by measuring intracellular p24 levels after 48 hrs by ELISA relative to control; type: cell-based; settings: Human immunodeficiency virus 1, HEK-293T
# [2] = system: Human immunodeficiency virus 1; experiment: Binding affinity to [32P]-labeled HIV-rev response element 2B RNA assessed as protection of internal loop region from cleavage by RNase A incubated for 1 hr up to 20 uM by autoradiography based nuclease protection assay
# Outline: (§1)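 5'-32P RRE IIB (10 nM) with 200 nM unlabeled RRE IIB refolded (95 °C 3 min, ice); incubated with peptide 0–20 μM on ice 4 h in 10 mM Tris pH 7, 100 mM KCl, 10 mM MgCl2; digested on ice with RNase V1 (0.002 U, 10 min) or RNase A (20 ng, 1 h); 12% denaturing PAGE, autoradiography.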
# [3] = system: Human immunodeficiency virus 1; experiment: Binding affinity to [32P]-labeled HIV-rev response element 2B RNA assessed as protection of upper stem region from cleavage by RNase VI incubated for 10 mins up to 20 uM by autoradiography based nuclease protection assay; outline: as §1
# [4] = Binding affinity to HIV1 rev response element 2B RNA by 2-AP based displacement assay; design: species or system Human immunodeficiency virus 1
# Outline: (§2)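 2-AP-labeled RRE IIB (0.1 μM) refolded at 95 °C 3 min, snap-cooled; titrated with peptide 0–20 μM in 10 mM potassium phosphate, 100 mM KCl, 1 mM MgCl2, 20 mM NaCl, pH 7.0; excitation 310 nm, emission decrease at 372 nm; Kd from Hill fit; at least duplicate, SD. Competition lines include 10-fold excess unlabeled RNA/DNA competitor.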
# [5] = Binding affinity to HIV1 rev response element 2B RNA in presence of 10-fold excess TAR RNA by 2-AP based displacement assay; design: species or system Human immunodeficiency virus 1; outline: as §2
# [6] = Binding affinity to HIV1 rev response element 2B RNA in presence of 10-fold excess no bulge RRE RNA by 2-AP based displacement assay; design: species or system Human immunodeficiency virus 1; outline: as §2
# [7] = system: Human immunodeficiency virus 1; experiment: Binding affinity to HIV1 RRE RNA in HEK293T cells transfected with HIV1 CMV driven GagPol-RRE plasmid assessed as reduction in Rev-RRE dependent nuclear export by measuring intracellular p24 levels at 70 uM after 48 hrs by ELISA relative to control; type: cell-based
# Outline: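 HEK 293T cells transfected with Rev and CMV-driven GagPol-RRE plasmids plus luciferase control; peptides added 5 h after transfection at 70 μM; cells lysed ~48 h post-transfection and intracellular p24 quantified by ELISA as percent inhibition.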
# [8] = Cytotoxicity against HEK293T cells assessed as reduction in cell viability after 48 hrs by MTT assay; type: cell-based, HEK-293T; settings: human
# Outline: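 MTT run in parallel with the transfected HEK 293T reporter set-up; ~48 h post-transfection MTT (5 mg/mL stock in PBS) added, 4 h at 37 °C; solubilized overnight with 10% SDS/0.01 N HCl; absorbance 570 nm; mean ± SD.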
# [9] = Binding affinity to HIV1 rev response element 2B RNA in presence of 10-fold excess RRE DNA by 2-AP based displacement assay; design: species or system Human immunodeficiency virus 1; outline: as §2
# [10] = system: Human immunodeficiency virus 1; experiment: Binding affinity to HIV1 234 nucleotide NL4-3 5'-RRE RNA assessed as protection of secondary Rev binding sites from cleavage by […] incubated for 1 hr by SHAPE analysis
SMILES,IC50 [1],Activity [2],Activity [3],Kd [4],Kd [5],Kd [6],inhibition [7],CC50 at 48 h [8],Kd [9],Activity [10]
N=C(N)N[C@@H]1C[C@H](C(=O)N[C@@H](Cc2ccc(O)cc2)C(N)=O)N(C(=O)CN(CCNC(=O)[C@H](CCCCNC(=O)c2cnccn2)NC(=O)[C@H](CCCCNC(=O)[C@H]2C[C@@H](N)CN2C(=O)CN(CCNC(=O)CN(CCN)C(=O)Cn2cnc3c(=O)[nH]c(N)nc32)C(=O)Cn2cnc3c(=O)[nH]c(N)nc32)NC(=O)[C@H]2C[C@@H](N)CN2C(=O)CN(CCNC(=O)CN(CCN)C(=O)Cn2cnc3c(=O)[nH]c(N)nc32)C(=O)Cn2cnc3c(=O)[nH]c(N)nc32)C(=O)Cn2cnc3c(=O)[nH]c(N)nc32)C1,15400 nM,Active,Active,880 nM,3090 nM,2040 nM,> 50%,135000 nM,990 nM,Active
N=C(N)N[C@@H]1C[C@H](C(=O)N[C@@H](Cc2ccc(O)cc2)C(N)=O)N(C(=O)[C@H](CCCCNC(=O)c2cnccn2)NC(=O)[C@H](Cc2cccc3ccccc23)NC(=O)[C@H](CCCCNC(=O)[C@H](CCCCNC(=O)c2ccc(B(O)O)cc2)NC(=O)[C@H]2C[C@@H](N)CN2C(=O)[C@H]2C[C@@H](NC(=N)N)CN2)NC(=O)[C@H](CCCCNC(=O)c2ccc(B(O)O)cc2)NC(=O)[C@H]2C[C@@H](N)CN2C(=O)[C@H]2C[C@@H](NC(=N)N)CN2)C1,,,,1500 nM,,,> 50%,,,
